Published values from different studies.
Lines come from different studies, so protocols differ.
Mode: inhibitor
USP51: Ubiquitin carboxyl-terminal hydrolase 51 (USP51, Homo sapiens, UniProt Q70EK9)
DRD3: D(3) dopamine receptor (DRD3, Homo sapiens, UniProt P35462)
SLC6A3: Sodium-dependent dopamine transporter (SLC6A3, Homo sapiens, UniProt Q01959)
CA12: Carbonic anhydrase 12 (CA12, Homo sapiens, UniProt O43570)

Compound	target	test	system	setting	inhibition [%]
COc1cc2c(cc1OC)-c1cc3ccc(OC)c(OC)c3c[n+]1CC2	USP51	enzyme activity		5 µM	51
COc1cc(C(C)=O)ccc1OCC(O)CN1CCN(c2cc(Cl)ccc2C)CC1 (stereo not shown)	DRD3	enzyme activity		10 µM	35.9
O=c1ccc2cc3ccoc3cc2o1	USP51	enzyme activity		5 µM	0
Cc1ccccc1N1CCN(CCCCN2C(=O)C3CCCN3C2=O)CC1 (stereo not shown)	DRD3	enzyme activity		10 µM	47.3
CCN(c1cc(C#CCN2CCOCC2)cc(C(=O)NCc2c(C)cc(C)[nH]c2=O)c1C)[C@H]1CC[C@H](N(C)CCOC)CC1	Protein arginine N-methyltransferase 1 (PRMT1, Homo sapiens, UniProt Q99873)	enzyme activity		1 µM	10
CC(C)=CCC[C@](C)(O)[C@H]1CC[C@]2(C)[C@@H]1[C@H](O)C[C@@H]1[C@@]3(C)CC[C@H](O[C@@H]4O[C@H](CO)[C@@H](O)[C@H](O)[C@H]4O[C@@H]4O[C@H](CO)[C@@H](O)[C@H](O)[C@H]4O)C(C)(C)[C@@H]3CC[C@]12C	USP51	enzyme activity		5 µM	0
O=c1oc2cc(OCC(O)CN3CCN(c4ccc(F)cc4)CC3)ccc2c2c1CCC2 (stereo not shown)	DRD3	enzyme activity		10 µM	0
Clc1ccc(C(c2ccccc2)c2nnnn2CCCCN2CCC(Cc3ccc(Cl)c(Cl)c3)CC2)cc1 (stereo not shown)	SLC6A3	transporter uptake	HEK293	1 µM	67.8
O=C(c1ccccc1Cl)N1CCN(CCNc2cc(=O)oc3ccccc23)CC1	DRD3	enzyme activity		10 µM	-5.2
NC(=O)C[C@H](N)C(=O)O	USP51	enzyme activity		5 µM	24
CNC(=O)c1cc(Oc2ccc(NC(=O)Nc3ccc(Cl)c(C(F)(F)F)c3)cc2)ccn1	Tyrosine-protein kinase Lyn (Lyn, Mus musculus, UniProt P25911)	enzyme activity		0.3 µM	37
Clc1ccc(C(c2ccc(Cl)cc2)c2nnnn2CCCN2CCC(Cc3ccccc3)CC2)cc1	SLC6A3	transporter uptake	HEK293	1 µM	90.8
CCOC(=O)C1CSc2[nH]c(=O)sc2C1c1cn(-c2ccccc2)nc1-c1ccc(Cl)cc1 (stereo not shown)	CA12	enzyme activity, absorbance		0.1 µM	46.4
O=c1cc(-c2ccccc2)oc2cc(O)c(O)c(O)c12	USP51	enzyme activity		5 µM	95
NS(=O)(=O)c1ccc(CCNCc2ccc(-c3ccccc3F)o2)cc1	DRD3	enzyme activity		10 µM	44.2
CCOC(=O)C1CSc2[nH]c(=O)sc2C1c1cn(-c2ccccc2)nc1-c1ccc(C)cc1 (stereo not shown)	CA12	enzyme activity, absorbance		10 µM	83.1
FC(F)(F)c1cccc(-c2ccc(CNCCCN3CCOCC3)o2)c1	DRD3	enzyme activity		10 µM	50.7
COc1ccc(-c2cc(=O)c3c(O)cc(O[C@@H]4O[C@H](CO[C@@H]5O[C@@H](C)[C@H](O)[C@@H](O)[C@H]5O)[C@@H](O)[C@H](O)[C@H]4O)cc3o2)cc1O	USP51	enzyme activity		5 µM	0
CCOC(=O)C1CSc2[nH]c(=O)sc2C1c1cn(-c2ccccc2)nc1-c1ccc(OC)cc1 (stereo not shown)	CA12	enzyme activity, absorbance		10 nM	17.1
O=C1CC(c2ccccc2)Oc2ccccc21 (stereo not shown)	USP51	enzyme activity		5 µM	0
Fc1ccc(C(c2ccc(F)cc2)c2nnnn2CCCCN2CCC(CCCc3ccccc3)CC2)cc1	SLC6A3	transporter uptake	HEK293	1 µM	53.4
O=C1NC(=S)C(=Cc2cn(-c3ccccc3)nc2-c2ccc(Br)cc2)S1	CA12	enzyme activity, absorbance		1 µM	32.3
